High-throughput results: PubChem BioAssay, Johns Hopkins Ion Channel Center
MrgX1 antagonist: blocks BAM8-22 activation of human MrgX1 receptor; Q96LB2; MRGX1-HEK293 calcium flux, Fluo-4, BAM8-22 antagonism; hits give low values; B-score at 10 µM; actives 1.3% (n = 310,000); AID 588676;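 active = calcium-response B-score plate-corrected more than 3 library SD below zero, starting fluorescence within 5 deviations, no agonist response on first addition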;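 note: peak minus trough fluorescence over baseline after final BAM8-22 challenge near maximal dose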
Target sequence (Q96LB2 whole entry, looked up): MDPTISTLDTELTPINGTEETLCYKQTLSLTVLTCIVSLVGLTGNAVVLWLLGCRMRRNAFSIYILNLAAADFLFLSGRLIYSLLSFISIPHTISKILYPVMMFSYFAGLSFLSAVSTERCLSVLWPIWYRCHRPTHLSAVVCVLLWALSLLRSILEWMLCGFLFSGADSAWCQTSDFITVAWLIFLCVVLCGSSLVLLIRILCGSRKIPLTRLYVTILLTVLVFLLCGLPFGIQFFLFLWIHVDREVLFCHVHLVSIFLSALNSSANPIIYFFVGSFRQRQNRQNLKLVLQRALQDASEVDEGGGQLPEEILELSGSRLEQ
RGS4 block: inhibitors of human RGS4; HEK293 M3R/RGS4 inducible, Fluo-4 calcium flux; hits give high values; triggered by carbachol at its EC20; B-score at 10 µM; actives 0.45% (n = 310,000); AID 463165;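 active = B-score, a plate-corrected calcium signal, over three deviations above library mean, with baseline fluorescence within five deviations of library mean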;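 note: RGS4 expression induced by doxycycline in cells with stable M3 receptor; B-score is computed from the integrated fluorescence ratio over baseline after carbachol; higher B-score means a larger calcium signal and so more RGS4 inhibition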
Target sequence (P49798 whole entry, looked up): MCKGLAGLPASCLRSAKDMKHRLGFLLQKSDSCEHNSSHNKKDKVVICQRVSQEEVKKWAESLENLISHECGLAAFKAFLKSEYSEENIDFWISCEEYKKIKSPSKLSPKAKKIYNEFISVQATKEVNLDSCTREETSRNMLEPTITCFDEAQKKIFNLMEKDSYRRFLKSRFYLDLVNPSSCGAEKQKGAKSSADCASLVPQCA
RGS4 pot: potentiators or activators of RGS4. HEK293 M3R/inducible RGS4, carbachol calcium flux Fluo4; hits give low values. B-score at 10 µM. actives 0.92% (n = 310,000). AID 463111;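 active = B-score of the integrated calcium signal more than 4 SD below the library mean, with starting fluorescence not abnormally high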;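 note: negative B-score means reduced calcium response which marks RGS4 activation or potentiation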
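Detection: kinetic calcium fluorescence imaging with Fluo4-AM dye, 2 µM / Material: HEK293 cells with stable M3R and inducible RGS4 / Schedule: recording 10 s baseline at 1 Hz, 100 s post-agonist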
MrgX1 ag: agonists of human MrgX1 receptor | MrgX1-HEK293 cells, Fluo-4 calcium fluorescence, agonist mode; hits give high values | B-score at 10 µM | actives 0.44% (n = 310,000) | AID 588627;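 active = calcium response B-score plate-corrected fluorescence ratio at least 3 library SD, with starting fluorescence B-score inside 5 SD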
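times = overnight plating, then 30 min 37 °C plus 30 min room-temperature dye loading | assay system = stable human MrgX1 HEK293 cell line | input = fifteen thousand cells per well | signal = kinetic calcium dye fluorescence, Fluo-4 NW | dosing = compound delivered in addition one of three | read-out = B-scored fluorescence response ratio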
MrgX1 allo act: human MrgX1 positive allosteric modulation, primary screen; Q96LB2; MrgX1-HEK293, Fluo-4 calcium flux, FDSS; hits give high values; B-score at 10 µM; actives 0.63% (n = 310,000); AID 588675;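 active = plate-corrected calcium response at least 3 library SD above typical, normal starting fluorescence, not activating the receptor alone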;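 note: compound read alongside a low EC10 to EC30 dose of BAM8-22 agonist; peak minus trough fluorescence over baseline measured at the second addition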
MrgX1 ag reconf: reconfirmed activator of human MrgX1 receptor signaling; shares compounds with MrgX1 ag; MrgX1-HEK293, Fluo-4 calcium fluorescence, FDSS; activation, % at 10 µM; actives 78% (n = 600);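 active = calcium signal rise, corrected for plate position, at least 3 library SD high, with starting brightness within 5 such deviations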; note: reference of the scale not given here
MrgX1 PAM conf: human MrgX1 positive allosteric modulation, re-confirmation; shares compounds with MrgX1 allo act; MrgX1-HEK293, Fluo-4 calcium fluorescence, FDSS; activation (ratio percentage), % at 10 µM; actives 13% (n = 1,200);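 active = ratio at least 3 SD above the weak peptide control, stable starting fluorescence, no direct agonism earlier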;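 note: compound followed by low BAM8-22 agonist challenge near EC20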
HEK293 Ca flux: activity in parental HEK293 cells lacking MrgX1; AID 624111; actives 2% (n = 4,000); Fluo-4 calcium fluorescence, FDSS; shares compounds with MrgX1 antagonist; fluorescence ratio F(max-min)/F0 at 10 µM;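 active = duplicate-averaged calcium fluorescence ratio at least three times the standard deviation of buffer wells, a nonspecific response in parental cells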
HEK293 Ca counter: MrgX1 allosteric activator counter-screen hit in parental HEK293 cells; AID 624114; fluorescence ratio F(max-min)/F0 at 10 µM; shares compounds with MrgX1 antagonist; parental HEK293 calcium flux, Fluo-4 fluorescence ratio; hits give high values; actives 0.4% (n = 4,000);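 active = calcium fluorescence ratio, averaged over duplicates, at least 3 SD of the buffer-well ratio, meaning a nonspecific response in receptor-free cells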;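 note: untransfected parental HEK293 lacking MrgX1 used as counterscreen for MrgX1 allosteric activators; fluorescence change taken during the second addition on a kinetic imager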
HEK293 Ca cntr2: counter-screen for MrgX1 activators: effect in parental HEK293 cells; Fluo-4 calcium fluorescence (FDSS); hits give high values; shares compounds with MrgX1 antagonist; actives 8.7% (n = 4,000); fluorescence ratio F(max-min)/F0 at 10 µM;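 active = calcium fluorescence ratio at least three times the spread of buffer wells, meaning a non-specific response in parental cells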
Numbers without * were called inactive; i = inactive; nt = no result given. Only some compounds are listed: those with a hit (about 3.5% of all), similar ones and a draw of the others.

SMILES | MrgX1 antagonist | RGS4 block | RGS4 pot | MrgX1 ag | MrgX1 allo act | MrgX1 PAM conf | HEK293 Ca flux | HEK293 Ca counter | HEK293 Ca cntr2 | others
COc1cccc(CNc2cccc(C(F)(F)F)c2)c1O | i | i | i | i | 36* | 10%* | i | i | i
c1ccc2c(CCNc3ncnc4nc[nH]c34)c[nH]c2c1 | i | i | i | i | 7* | 9.4%* | i | i | i
COc1cc(S(=O)(=O)n2cnc3ccccc32)ccc1Br | i | i | i | i | i | nt | nt | nt | nt
CC(C)Sc1nc(N)nc(-c2cccs2)c1C#N | i | i | i | i | 9.1* | i | i | i | i
Cn1cc(CN2CCC[C@H]2CO)c(-c2cccc(Cl)c2)n1 | i | i | i | i | i | nt | nt | nt | nt
COc1ccc(C(=O)NC2CCN(CC(=O)Nc3c(C)cccc3C)CC2)cc1OC | i | i | i | i | i | nt | nt | nt | nt
COCCCn1cnc2c(c1=O)c1nc3ccccc3nc1n2-c1ccc(C)cc1 | i | i | i | i | i | nt | nt | nt | nt
COc1ccc(OC)c(-c2csc(NC(=O)Cc3cccs3)n2)c1 | i | i | i | i | 7.2* | i | i | i | i
CCOC(=O)Cc1csc(NC(=O)c2cc3ccccc3o2)n1 | i | i | i | i | 6.8* | i | i | i | i
CCN(CC)CCCn1c2c(c(SCC(=O)N3CCc4ccccc43)nc1=O)CCC2 | i | i | i | i | i | nt | nt | nt | nt
CCNc1nc(Oc2ccc(OC)cc2)cc(C(F)(F)F)n1 | i | i | i | i | 10* | i | i | i | i
COc1ccc(C(C)C)cc1S(=O)(=O)N1CCN(c2ccccc2)CC1 | i | i | i | i | 15* | i | i | i | i
O=C(Nc1ccc(F)cc1F)c1ccco1 | i | i | i | i | 7.6* | i | i | i | i
Cc1cc(S(=O)(=O)NCc2ccccc2)ccc1OCC(=O)NCc1ccncc1 | i | i | i | i | i | nt | nt | nt | nt
CCOC1=C/C(=C/c2c(N)n3nc(S(=O)(=O)CC)sc3nc2=O)C=CC1=O | i | i | i | i | 34* | i | 0.64* | i | 46*
COc1ccc(/C(O)=C/c2nc3ccc(C(=O)NCCc4cccc(C)c4)cc3[nH]c2=O)cc1OC | i | i | i | 28* | i | nt | i | i | i | MrgX1 ag reconf=i
O=C1/C(=C/c2ccncc2)SC(=S)N1Cc1ccccc1 | i | i | i | i | i | nt | nt | nt | nt
CC(C)CC(O)(c1ccccc1)C(CN1CCOCC1)c1ccccc1 (stereo unspecified) | i | i | i | i | i | nt | nt | nt | nt
CCOc1ccccc1CNCCOC | i | i | i | i | i | nt | nt | nt | nt
Cc1[nH]n(-c2ccccc2)c(=O)c1C(=O)c1ccc(Cl)cc1 | i | i | i | 37* | i | nt | i | i | i | MrgX1 ag reconf=116%*
O=C(CC1C(=O)NCCN1C1CCCC1)NCc1cccc(OC(F)(F)F)c1 (stereo unspecified) | i | i | i | i | i | nt | nt | nt | nt
Brc1cccc(-c2nnc3n2CCCCC3)c1 | i | i | i | i | i | nt | nt | nt | nt
c1ccc(NC2=NCCN2CCCC2CCCCC2)cc1 | i | nt | nt | i | i | nt | nt | nt | nt
C=C(C)CNC(=S)Nc1cccc(S(=O)(=O)NC2=NCCC2)c1 | i | i | i | i | 11* | i | i | i | i
Cc1cc(SCC(=O)c2ccc(O)c(O)c2)nc2ccccc12 | i | i | i | i | 11* | i | i | i | i
